# Laboratory results: paper PMC2864424 (Current Chemical Genomics, 2010)
# Like-named read-outs stand apart in the source and are kept apart here.
# T1: OATP1B1 (Homo sapiens, UniProt Q9Y6L6)
# T1 sequence (Q9Y6L6 1-691): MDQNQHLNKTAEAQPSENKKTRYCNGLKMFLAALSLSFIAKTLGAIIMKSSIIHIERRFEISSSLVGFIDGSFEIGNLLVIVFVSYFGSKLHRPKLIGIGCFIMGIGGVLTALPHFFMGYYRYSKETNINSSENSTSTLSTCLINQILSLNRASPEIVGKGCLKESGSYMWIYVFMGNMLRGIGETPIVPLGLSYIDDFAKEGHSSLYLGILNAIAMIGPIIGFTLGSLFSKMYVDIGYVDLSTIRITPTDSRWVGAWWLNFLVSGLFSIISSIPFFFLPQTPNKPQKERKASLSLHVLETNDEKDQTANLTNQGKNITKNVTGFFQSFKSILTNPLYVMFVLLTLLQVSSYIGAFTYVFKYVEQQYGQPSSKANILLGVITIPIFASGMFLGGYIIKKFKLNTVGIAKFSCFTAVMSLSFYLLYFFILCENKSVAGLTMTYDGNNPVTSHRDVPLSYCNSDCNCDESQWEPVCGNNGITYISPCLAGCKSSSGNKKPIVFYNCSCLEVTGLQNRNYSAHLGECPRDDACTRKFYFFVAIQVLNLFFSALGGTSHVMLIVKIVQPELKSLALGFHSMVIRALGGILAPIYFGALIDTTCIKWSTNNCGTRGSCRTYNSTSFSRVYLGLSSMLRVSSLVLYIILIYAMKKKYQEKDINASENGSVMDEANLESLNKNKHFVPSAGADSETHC
# T2: OATP1B3 (Homo sapiens, UniProt Q9NPD5)
# T2 sequence (Q9NPD5 1-702): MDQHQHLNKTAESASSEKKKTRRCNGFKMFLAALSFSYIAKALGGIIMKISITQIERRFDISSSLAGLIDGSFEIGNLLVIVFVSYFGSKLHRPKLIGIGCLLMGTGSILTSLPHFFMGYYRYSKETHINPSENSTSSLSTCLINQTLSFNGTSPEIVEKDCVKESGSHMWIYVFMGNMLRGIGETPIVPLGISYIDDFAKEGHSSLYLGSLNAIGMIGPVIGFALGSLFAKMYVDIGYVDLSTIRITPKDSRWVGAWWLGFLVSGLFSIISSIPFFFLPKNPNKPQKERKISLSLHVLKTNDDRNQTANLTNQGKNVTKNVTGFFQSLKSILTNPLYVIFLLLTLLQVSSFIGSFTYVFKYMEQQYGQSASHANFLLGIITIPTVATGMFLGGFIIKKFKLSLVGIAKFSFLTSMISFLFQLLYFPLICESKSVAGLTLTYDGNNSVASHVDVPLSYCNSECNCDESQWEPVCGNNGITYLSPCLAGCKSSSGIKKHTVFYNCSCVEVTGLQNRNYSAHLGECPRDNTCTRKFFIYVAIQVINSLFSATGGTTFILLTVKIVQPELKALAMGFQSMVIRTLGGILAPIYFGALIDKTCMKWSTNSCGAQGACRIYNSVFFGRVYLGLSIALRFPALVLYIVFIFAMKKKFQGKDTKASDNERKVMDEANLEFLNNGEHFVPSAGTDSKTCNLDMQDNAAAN
# Assays:
# [1] = molecular target: T1, OATP1B1; assay type: cell-based; settings: for preferential / selective inhibition of OATP1B1-mediated FMTX transport: compared with OATP1B3
# [2] = test system: OATP1B1 and OATP1B3 (not distinguished); assay type: cell-based, human; settings: human, CHO cells stably expressing OATP1B1 or OATP1B3, pH 7.4, probe FMTX, 5 µM
# [3] = test system: OATP1B1; settings: read-out: Ki, inhibition of OATP1B1-mediated pitavastatin uptake; cited from earlier work
# [4] = molecular target: T2, OATP1B3; assay type: cell-based
# Method in brief: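 Stably transfected CHO cells were grown at 37 °C, 5% CO2 in DMEM with 10% FBS, L-proline and 500 μg/ml G-418, passaged twice weekly and used up to passage 55. Cells were washed with 37 °C uptake buffer (pH 7.4) and incubated with fluorescent compound at 37 °C. Cells were then washed four times with ice-cold buffer and lysed in 1% Triton X-100. Fluorescence was read at 485/528 nm, with Vmax expressed per mg protein per min.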
# [5] = test system: OATP1B1 and OATP1B3; assay type: cell-based, human; settings: primary screen of FMTX uptake by OATP1B1 or OATP1B3
# [6] = molecular target: T1, OATP1B1; assay type: cell-based; settings: 24-well plates
# [7] = molecular target: T2, OATP1B3; assay type: cell-based; settings: for preferential inhibition of OATP1B3-mediated FMTX transport: compared with OATP1B1
# [8] = test system: wild-type CHO cells; assay: FMTX uptake into wild-type CHO cells, 96-well plates; assay type: cell-based, Chinese Hamster; settings: 5 μM FMTX, 30 min, room temperature
# Method in brief: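 Cells were washed three times with room-temperature buffer and given 5 µM FMTX for 30 min at room temperature. They were then washed four times and lysed in 1% Triton X-100 in PBS. Fluorescence was read at ex 485/em 528 nm.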
# [9] = test system: OATP2B1; settings: cited from earlier work
# [10] = substrate: O=C1OC2(c3ccc(O)cc3Oc3cc(O)ccc32)c2ccccc21; assay type: cell-based, human; settings: other: 37 °C, 2 min, 24-well plates, net uptake
# [11] = 5 μM FMTX, 30 min, room temperature, 96-well plates
# [12] = 5 μM FMTX, 30 min, room temperature, 96-well plates, no inhibitor
molecule,measurement,setting,value
CCOc1cc(CC(=O)N[C@@H](CC(C)C)c2ccccc2N2CCCCC2)ccc1C(=O)O [Repaglinide],preferential / selective inhibition of OATP1B1-mediated FMTX transport,[1],preferentially inhibited OATP1B1
CN(Cc1cnc2nc(N)nc(N)c2n1)c1ccc(C(=O)N[C@@H](CCC(=O)O)C(=O)O)cc1 [methotrexate],"inhibition at 30 min, 100 µM",[2],30%
same,Ki,[3],> 300 µM
Alexa Fluor® 488 methotrexate [AMTX],substrate of OATP1B3,"[4]; 1 µM, 30 min, 24-well plates",not transported
O=C(COc1ccc(Cl)cc1)N1CCN(Cc2ccc3c(c2)OCO3)CC1 [Fipexide],preferential / selective inhibition of OATP1B1-mediated FMTX transport,[1],preferentially inhibited OATP1B1
CC(C)(C)NC(=O)[C@@H]1C[C@@H]2CCCC[C@@H]2CN1C[C@@H](O)[C@H](Cc1ccccc1)NC(=O)[C@H](CC(N)=O)NC(=O)c1ccc2ccccc2n1 [saquinavir],Prestwick library screening result,[5],strongest inhibitors
O=C(O)c1cccnc1Nc1cccc(C(F)(F)F)c1 [Niflumic acid],preferential / selective inhibition of OATP1B1-mediated FMTX transport,[1],preferentially inhibited OATP1B1
Cc1ncc([N+](=O)[O-])n1CCO [Metronidazole],IC50 at 30 min,[2],> 100 µM
Bromocryptine,preferential / selective inhibition of OATP1B1-mediated FMTX transport,[1],preferentially inhibited OATP1B1
CC(C)C[C@H]1C(=O)N2CCC[C@H]2[C@]2(O)O[C@](NC(=O)[C@@H]3C=C4c5cccc6[nH]cc(c56)C[C@H]4N(C)C3)(C(C)C)C(=O)N12 [Ergocryptine],preferential / selective inhibition of OATP1B1-mediated FMTX transport,[1],preferentially inhibited OATP1B1
O=C1OC2(c3ccc(O)cc3Oc3cc(O)ccc32)c2ccccc21 [fluorescein],transported by OATP1B1,"[6]; 1 µM, 30 min",transported
same,Km at 2 min,"[4]; human, CHO cells stably expressing OATP1B3, pH 7.4",82 ± 10 µM
CCN1C[C@]2(COC)[C@H](O)C[C@H](OC)[C@@]34[C@@H]5C[C@@]6(O)[C@H](OC(=O)c7ccccc7)[C@@H]5[C@@](OC(C)=O)([C@@H]([C@H](OC)[C@H]23)[C@@H]14)[C@@H](O)[C@@H]6OC [Aconitine],IC50 at 30 min,[2],> 100 µM
fluorescein-methotrexate [FMTX],"typical uptake, OATP1B1-expressing cells",[1]; [11],"15,060 ± 1,540 fluorescent units"
same,"signal-to-basal ratio of uptake, OATP1B1",[1]; [12],3.4
same,"typical uptake, OATP1B3-expressing cells",[7]; [11],"33,880 ± 3,645 fluorescent units"
same,"signal-to-basal ratio of uptake, OATP1B3",[7]; [12],7.7
same,transported by OATP1B1,"[6]; 1 µM, 30 min",transported
same,"uptake signal, OATP1B1","[6]; 1 µM, 30 min, versus wild-type CHO",about 3 fold
same,"Vmax, OATP1B1","[6]; 37 °C, 2 min",961 ± 198 fluorescent units/mg protein * min
same,Km,"[6]; read-out: apparent Km, OATP1B1, 37 °C, 2 min, net uptake",3.8 ± 0.7 µM
same,"uptake signal, OATP1B3","[4]; 1 µM, 30 min, 24-well plates, versus wild-type CHO",about 4.5 fold
same,"Vmax, OATP1B3","[4]; 37 °C, 2 min, 24-well plates",4772 ± 709 fluorescent units/mg protein * min
same,fold higher transport efficiency of OATP1B3 than OATP1B1,[4]; Vmax/Km compared,2–3 fold
same,Km,"[4]; read-out: apparent Km, OATP1B3, 37 °C, 2 min, 24-well plates, net uptake",7.9 ± 2 µM
same,"typical uptake, wild-type CHO cells",[8],"4,400 ± 80 fluorescent units"
O=c1[nH]c(=O)n([C@H]2C[C@H](O)[C@@H](CO)O2)cc1C(F)(F)F [Trifluridine],IC50 at 30 min,[2],> 100 µM
CC(=O)[C@H]1CC[C@H]2[C@@H]3CCC4=CC(=O)CC[C@]4(C)[C@H]3CC[C@]12C [progesterone],IC50,[1],5.4 ± 1.9 µM
same,effect on OATP1B1-mediated FMTX uptake,[1]; [11],inhibited
same,EC50,[7],0.2 µM
same,effect on OATP1B3-mediated FMTX uptake,[7]; [11],stimulated
same,effect on OATP2B1-mediated estrone-3-sulfate uptake,[9],stimulate
CCOC(=O)c1cncn1[C@H](C)c1ccccc1 [Etomidate],IC50 at 30 min,[2],> 100 µM
CCOC(=O)Nc1ccc2c(c1)N(C(=O)CCN1CCOCC1)c1ccccc1S2 [Moricizine],preferential inhibition of OATP1B3-mediated FMTX transport,[7],preferentially inhibited OATP1B3
C[C@H]1C[C@H]2[C@@H]3CCC4=CC(=O)C=C[C@]4(C)[C@@]3(Cl)[C@@H](O)C[C@]2(C)[C@@]1(O)C(=O)CO [Beclomethasone],selectivity for OATP1B3 over OATP1B1,[7]; FMTX uptake IC50 values,about 5 fold
same,preferential inhibition of OATP1B3-mediated FMTX transport,[7],preferential inhibitors
same,preferential inhibition of OATP1B3-mediated FMTX transport,[7]; listed as beclamethasone,preferentially inhibited OATP1B3
OATP1B1 (Homo sapiens) (protein) MDQNQHLNKTAEAQPSENKKTRYCNGLKMFLAALSLSFIAKTLGAIIMKSSIIHIERRFEISSSLVGFIDGSFEIGNLLVIVFVSYFGSKLHRPKLIGIGCFIMGIGGVLTALPHFFMGYYRYSKETNINSSENSTSTLSTCLINQILSLNRASPEIVGKGCLKESGSYMWIYVFMGNMLRGIGETPIVPLGLSYIDDFAKEGHSSLYLGILNAIAMIGPIIGFTLGSLFSKMYVDIGYVDLSTIRITPTDSRWVGAWWLNFLVSGLFSIISSIPFFFLPQTPNKPQKERKASLSLHVLETNDEKDQTANLTNQGKNITKNVTGFFQSFKSILTNPLYVMFVLLTLLQVSSYIGAFTYVFKYVEQQYGQPSSKANILLGVITIPIFASGMFLGGYIIKKFKLNTVGIAKFSCFTAVMSLSFYLLYFFILCENKSVAGLTMTYDGNNPVTSHRDVPLSYCNSDCNCDESQWEPVCGNNGITYISPCLAGCKSSSGNKKPIVFYNCSCLEVTGLQNRNYSAHLGECPRDDACTRKFYFFVAIQVLNLFFSALGGTSHVMLIVKIVQPELKSLALGFHSMVIRALGGILAPIYFGALIDTTCIKWSTNNCGTRGSCRTYNSTSFSRVYLGLSSMLRVSSLVLYIILIYAMKKKYQEKDINASENGSVMDEANLESLNKNKHFVPSAGADSETHC,Km,[10],38 ± 5 µM
